Results as given in ChEMBL document CHEMBL5058577, “EUbOPEN Chemogenomics Library 2 (Multiplex)” (2022).

Test system: HEK-293T
Test: Multiplex assay against HEK293T
Type: toxicity, cell-based
Details: human
In short: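 Cells were classed with CellPathfinder machine-learning gating, first as Hoechst high-intensity objects or normal cells, then (normal cells) as healthy, pyknosed or fragmented nuclei, and finally (pyknosed cells) as mitotic or apoptotic. Staining of live cells at seeding used Hoechst33342, BioTracker Green Microtubule Cytoskeleton Dye, MitoTracker Red and Annexin V Alexa Fluor 680, with imaging on a CQ1 microscope at 37°C and 5% CO2 after compound addition. Tubulin, mitochondrial-mass and membrane-permeability phenotypes are per cents of healthy-nucleus cells.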

[1] = 12 h, 1 µM, compound concentration 1 uM, replicate 1
[2] = 12 h, 1 µM, compound concentration 1 uM, replicate 2
[3] = 12 h, 10 µM, compound concentration 10 uM, replicate 1
[4] = 12 h, 10 µM, compound concentration 10 uM, replicate 2
[5] = 24 h, 1 µM, compound concentration 1 uM, replicate 1
[6] = 24 h, 1 µM, compound concentration 1 uM, replicate 2
[7] = 24 h, 10 µM, compound concentration 10 uM, replicate 1
[8] = 24 h, 10 µM, compound concentration 10 uM, replicate 2
[9] = 48 h, 1 µM, compound concentration 1 uM, replicate 1
[10] = 48 h, 1 µM, compound concentration 1 uM, replicate 2
[11] = 48 h, 10 µM, compound concentration 10 uM, replicate 1
[12] = 48 h, 10 µM, compound concentration 10 uM, replicate 2

What does the source list for `Br.CS(=O)(=O)Nc1c(O)ccc2c1CCCC2C1=NCCN1` (configuration not stated)?
Population Apoptotic (%) [1]: 40%; Population Fragmented Nuclei (%) [1]: 7%; Population Healthy Nuclei (%) [1]: 80%; Population Hoechst High Intensity Objects (%) [1]: 5%; Population Membrane Permeable-Phenotype (%) [1]: 0%; Population Mitochondria Different-Phenotype (%) [1]: 45%; Population Mitotic Cells (%) [1]: 59%; Population Normal (%) [1]: 94%; Population Pyknosed Nuclei (%) [1]: 12%; Population Tubulin-Different-Phenotype (%) [1]: 26%; Total Cell Count [1]: 407; Population Apoptotic (%) [2]: 43%; Population Fragmented Nuclei (%) [2]: 5%; Population Healthy Nuclei (%) [2]: 81%; Population Hoechst High Intensity Objects (%) [2]: 8%; Population Mitochondria Different-Phenotype (%) [2]: 52%; Population Mitotic Cells (%) [2]: 56%; Population Normal (%) [2]: 91%; Population Tubulin-Different-Phenotype (%) [2]: 18%; Total Cell Count [2]: 334; Population Apoptotic (%) [3]: 48%; Population Fragmented Nuclei (%) [3]: 8%; Population Healthy Nuclei (%) [3]: 76%; Population Hoechst High Intensity Objects (%) [3]: 12%; Population Membrane Permeable-Phenotype (%) [3]: 0%; Population Mitochondria Different-Phenotype (%) [3]: 60%; Population Mitotic Cells (%) [3]: 52%; Population Normal (%) [3]: 87%; Population Pyknosed Nuclei (%) [3]: 14%; Population Tubulin-Different-Phenotype (%) [3]: 33%; Total Cell Count [3]: 381; Population Apoptotic (%) [4]: 55%; Population Fragmented Nuclei (%) [4]: 6%; Population Healthy Nuclei (%) [4]: 79%; Population Hoechst High Intensity Objects (%) [4]: 14%; Population Mitochondria Different-Phenotype (%) [4]: 67%; Population Mitotic Cells (%) [4]: 44%; Population Normal (%) [4]: 85%; Population Tubulin-Different-Phenotype (%) [4]: 26%; Total Cell Count [4]: 292; Population Apoptotic (%) [5]: 38%; Population Fragmented Nuclei (%) [5]: 10%; Population Healthy Nuclei (%) [5]: 79%; Population Hoechst High Intensity Objects (%) [5]: 5%; Population Membrane Permeable-Phenotype (%) [5]: 1%; Population Mitochondria Different-Phenotype (%) [5]: 34%; Population Mitotic Cells (%) [5]: 61%; Population Normal (%) [5]: 94%; Population Pyknosed Nuclei (%) [5]: 10%; Population Tubulin-Different-Phenotype (%) [5]: 21%; Total Cell Count [5]: 549; Population Apoptotic (%) [6]: 55%; Population Fragmented Nuclei (%) [6]: 6%; Population Healthy Nuclei (%) [6]: 80%; Population Hoechst High Intensity Objects (%) [6]: 8%; Population Membrane Permeable-Phenotype (%) [6]: 0%; Population Mitochondria Different-Phenotype (%) [6]: 41%; Population Mitotic Cells (%) [6]: 44%; Population Normal (%) [6]: 91%; Population Pyknosed Nuclei (%) [6]: 13%; Population Tubulin-Different-Phenotype (%) [6]: 17%; Total Cell Count [6]: 387; Population Apoptotic (%) [7]: 30%; Population Fragmented Nuclei (%) [7]: 11%; Population Healthy Nuclei (%) [7]: 75%; Population Hoechst High Intensity Objects (%) [7]: 6%; Population Membrane Permeable-Phenotype (%) [7]: 0%; Population Mitochondria Different-Phenotype (%) [7]: 40%; Population Mitotic Cells (%) [7]: 69%; Population Normal (%) [7]: 93%; Population Pyknosed Nuclei (%) [7]: 12%; Population Tubulin-Different-Phenotype (%) [7]: 23%; Total Cell Count [7]: 451; Population Apoptotic (%) [8]: 34%; Population Healthy Nuclei (%) [8]: 77%; Population Hoechst High Intensity Objects (%) [8]: 11%; Population Mitochondria Different-Phenotype (%) [8]: 46%; Population Mitotic Cells (%) [8]: 65%; Population Normal (%) [8]: 88%; Population Pyknosed Nuclei (%) [8]: 10%; Population Tubulin-Different-Phenotype (%) [8]: 21%; Total Cell Count [8]: 377; Population Apoptotic (%) [9]: 12%; Population Fragmented Nuclei (%) [9]: 14%; Population Healthy Nuclei (%) [9]: 78%; Population Hoechst High Intensity Objects (%) [9]: 4%; Population Membrane Permeable-Phenotype (%) [9]: 0%; Population Mitochondria Different-Phenotype (%) [9]: 20%; Population Mitotic Cells (%) [9]: 87%; Population Normal (%) [9]: 95%; Population Pyknosed Nuclei (%) [9]: 7%; Population Tubulin-Different-Phenotype (%) [9]: 14%; Total Cell Count [9]: 859; Population Apoptotic (%) [10]: 29%; Population Fragmented Nuclei (%) [10]: 11%; Population Hoechst High Intensity Objects (%) [10]: 6%; Population Mitochondria Different-Phenotype (%) [10]: 22%; Population Mitotic Cells (%) [10]: 70%; Population Normal (%) [10]: 93%; Population Pyknosed Nuclei (%) [10]: 9%; Population Tubulin-Different-Phenotype (%) [10]: 12%; Total Cell Count [10]: 532; Population Apoptotic (%) [11]: 34%; Population Fragmented Nuclei (%) [11]: 16%; Population Healthy Nuclei (%) [11]: 76%; Population Hoechst High Intensity Objects (%) [11]: 4%; Population Membrane Permeable-Phenotype (%) [11]: 1%; Population Mitochondria Different-Phenotype (%) [11]: 22%; Population Mitotic Cells (%) [11]: 65%; Population Normal (%) [11]: 95%; Population Pyknosed Nuclei (%) [11]: 6%; Population Tubulin-Different-Phenotype (%) [11]: 12%; Total Cell Count [11]: 671; Population Apoptotic (%) [12]: 48%; Population Fragmented Nuclei (%) [12]: 14%; Population Healthy Nuclei (%) [12]: 79%; Population Membrane Permeable-Phenotype (%) [12]: 0%; Population Mitochondria Different-Phenotype (%) [12]: 27%; Population Mitotic Cells (%) [12]: 51%; Population Pyknosed Nuclei (%) [12]: 5%; Population Tubulin-Different-Phenotype (%) [12]: 11%; Total Cell Count [12]: 584
